Measured values from ChEMBL document CHEMBL1148583, “Substituted 2-thioxoimidazolidin-4-ones and imidazolidine-2,4-diones as fatty acid amide hydrolase inhibitors templates” (J Med Chem, 2006).

Assays:
[1] = biological target: Cannabinoid receptor 2 (Homo sapiens) (UniProt P34972); assay: Displacement of [3H]CP-55940 from human CB2 expressed in CHO cells at 10 uM; format: cell-based
How it was run: (§1)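 Membranes from CHO cells expressing hCB1 or hCB2 (40 µg per tube). Radioligand was 1 nM [3H]-SR141716A for CB1 or 1 nM [3H]-CP-55,940 for CB2. Competitor at 10 µM; nonspecific binding defined with 10 µM HU-210. Incubation 1 h at 30 °C in 50 mM Tris-HCl, 3 mM MgCl2, 1 mM EDTA, 0.5% BSA, pH 7.4. Filtered on PEI-treated GF/B and counted. Result is % displacement, ≥3 runs in duplicate, mean ± SEM.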

[2] = biological target: Cannabinoid receptor 1 (Homo sapiens) (UniProt P21554); assay: Displacement of [3H]SR141716A from human CB1 expressed in CHO cells at 10 uM; format: cell-based; how it was run: as §1
[3] = biological target: T1, Fatty-acid amide hydrolase 1 (Rattus norvegicus, UniProt P97612); assay: Inhibitory activity against FAAH in Wistar rat brain homogenate at pH 9.0; format: tissue-based
T1 sequence (P97612 whole entry): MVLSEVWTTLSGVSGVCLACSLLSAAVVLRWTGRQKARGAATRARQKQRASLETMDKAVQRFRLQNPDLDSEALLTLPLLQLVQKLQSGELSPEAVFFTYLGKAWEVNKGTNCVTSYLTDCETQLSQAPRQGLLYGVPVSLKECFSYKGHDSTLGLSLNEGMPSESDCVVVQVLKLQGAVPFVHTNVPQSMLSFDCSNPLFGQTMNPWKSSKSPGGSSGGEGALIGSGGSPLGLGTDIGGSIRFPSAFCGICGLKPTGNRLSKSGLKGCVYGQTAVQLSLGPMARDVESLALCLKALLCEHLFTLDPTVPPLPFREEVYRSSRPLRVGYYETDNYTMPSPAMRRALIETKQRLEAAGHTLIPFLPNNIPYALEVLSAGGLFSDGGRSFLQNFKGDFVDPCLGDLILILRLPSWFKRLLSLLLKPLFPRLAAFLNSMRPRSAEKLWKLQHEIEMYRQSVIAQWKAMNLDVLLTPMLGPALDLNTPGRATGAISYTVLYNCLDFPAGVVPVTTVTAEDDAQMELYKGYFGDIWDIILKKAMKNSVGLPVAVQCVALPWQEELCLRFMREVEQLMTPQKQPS
How it was run: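 Enzyme from male Wistar rat (250-300 g) brain membranes, washed by 36 000g spins and kept at -80 °C. Anandamide hydrolysis at pH 9.0 in 10 mM Tris-HCl, 1 mM EDTA, 0.1% BSA, 37 °C for 10 min. Stopped with cold chloroform/methanol, then the methanol/buffer phase was counted for radioactivity. Inhibition curves run ≥3 times in duplicate; IC50 by nonlinear regression, given as pI50 ± SEM.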

[4] = biological target: T2, Fatty-acid amide hydrolase 1 (Rattus norvegicus) (UniProt P97612); assay: Inhibitory activity against FAAH in rat brain homogenate at 100 uM; format: tissue-based; conditions: wistar
T2 sequence (whole entry): T1 sequence (P97612 whole entry)
How it was run: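 Rat brain membrane homogenate hydrolysing anandamide in 10 mM Tris-HCl, 1 mM EDTA, 0.1% BSA, pH 7.6, at 37 °C for 10 min. Reaction quenched with cold chloroform/methanol; radioactivity counted in the aqueous methanol phase. Compound tested at 100 µM; percent inhibition of FAAH activity reported.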

Cannabinoid receptor 1 (Homo sapiens), sequence (P21554 whole entry): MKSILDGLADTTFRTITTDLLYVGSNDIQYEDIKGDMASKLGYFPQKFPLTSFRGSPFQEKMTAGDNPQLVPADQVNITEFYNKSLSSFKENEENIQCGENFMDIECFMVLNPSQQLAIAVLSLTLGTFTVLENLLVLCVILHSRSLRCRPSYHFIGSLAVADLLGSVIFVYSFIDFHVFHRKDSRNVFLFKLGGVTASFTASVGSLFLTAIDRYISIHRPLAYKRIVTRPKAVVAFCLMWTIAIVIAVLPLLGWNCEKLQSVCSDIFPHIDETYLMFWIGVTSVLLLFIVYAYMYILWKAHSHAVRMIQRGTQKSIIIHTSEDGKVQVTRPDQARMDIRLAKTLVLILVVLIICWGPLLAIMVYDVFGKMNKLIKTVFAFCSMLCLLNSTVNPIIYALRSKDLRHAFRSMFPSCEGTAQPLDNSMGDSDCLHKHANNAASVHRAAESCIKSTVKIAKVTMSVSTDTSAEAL
Cannabinoid receptor 2 (Homo sapiens), sequence (P34972 whole entry): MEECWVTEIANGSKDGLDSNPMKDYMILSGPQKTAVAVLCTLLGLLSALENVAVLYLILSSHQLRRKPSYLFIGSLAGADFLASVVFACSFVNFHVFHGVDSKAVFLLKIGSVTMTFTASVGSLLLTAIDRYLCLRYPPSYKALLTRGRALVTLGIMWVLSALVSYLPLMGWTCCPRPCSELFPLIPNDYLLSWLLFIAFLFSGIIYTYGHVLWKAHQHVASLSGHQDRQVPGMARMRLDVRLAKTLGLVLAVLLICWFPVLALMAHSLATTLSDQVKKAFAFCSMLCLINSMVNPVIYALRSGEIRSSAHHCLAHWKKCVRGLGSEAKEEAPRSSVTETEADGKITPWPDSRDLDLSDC

Row | Activity [1] [%] | Activity [2] [%] | IC50 [3] [µM] | Inhibition [4] [%] | SMILES
1 | < 20 | 40.1 | – | – | CCCCCCCCN1C(=O)NC(c2ccc(F)cc2)(c2ccc(F)cc2)C1=O
2 | < 20 | 39.5 | – | – | CCCCCCCCN1C(=O)NC(c2ccc(Cl)cc2)(c2ccc(Cl)cc2)C1=O
3 | < 20 | 44.8 | – | – | CCCCCCCN1C(=O)NC(c2ccc(Br)cc2)(c2ccc(Br)cc2)C1=O
4 | < 20 | 73.8 | – | – | CCCCN1C(=O)C(c2ccc(Br)cc2)(c2ccc(Br)cc2)NC1=S
5 | < 20 | < 10 | 1.35 | – | CCCCCCCCCCN1C(=O)C(c2ccccc2)(c2ccccc2)NC1=S
6 | < 10 | 42.8 | – | – | CCCCN1C(=O)C(c2ccccc2)(c2ccccc2)NC1=S
7 | 23.1 | 69.2 | – | – | CCCCN1C(=O)NC(c2ccc(Br)cc2)(c2ccc(Br)cc2)C1=O
8 | < 20 | 34.2 | – | – | CCCCCCCN1C(=O)C(c2ccc(Br)cc2)(c2ccc(Br)cc2)NC1=S
9 | < 20 | 21.3 | – | – | CCCCCN1C(=O)NC(c2ccccc2)(c2ccccc2)C1=O
10 | < 20 | 29.9 | 10 | – | CCCCCCN1C(=O)NC(c2ccccc2)(c2ccccc2)C1=O
11 | < 20 | 51.2 | – | – | CCCCN1C(=O)NC(c2ccc(Cl)cc2)(c2ccc(Cl)cc2)C1=O
12 | < 20 | 24.5 | – | – | CCCCCCCCN1C(=O)NC(c2ccc(C)cc2)(c2ccc(C)cc2)C1=O
13 | < 20 | 72.7 | – | – | CCCCN1C(=O)C(c2ccc(Cl)cc2)(c2ccc(Cl)cc2)NC1=S
14 | < 20 | 23.4 | – | – | CCCCCCCCN1C(=O)C(c2ccc(Br)cc2)(c2ccc(Br)cc2)NC1=S
15 | < 20 | 28.8 | – | – | CCCCCCCN1C(=O)C(c2ccccc2)(c2ccccc2)NC1=S
16 | < 10 | 36.6 | – | – | CCCCCCCCN1C(=O)C(c2ccc(Cl)cc2)(c2ccc(Cl)cc2)NC1=S
17 | < 20 | 38.8 | – | – | CCCCCCCCN1C(=O)C(c2ccccc2)(c2ccccc2)NC1=S
18 | < 15 | 74.2 | – | – | O=C1N(Cc2ccccc2)C(=S)NC1(c1ccc(Cl)cc1)c1ccc(Cl)cc1
19 | < 10 | 40 | – | – | CCN1C(=O)C(c2ccccc2)(c2ccccc2)NC1=S
20 | < 20 | 27.6 | – | – | CCCCCN1C(=O)C(c2ccccc2)(c2ccccc2)NC1=S
21 | < 20 | < 20 | – | – | CCCCN1C(=O)NC(c2ccccc2)(c2ccccc2)C1=O
22 | < 20 | 31.2 | – | – | CCCCCCCCN1C(=O)NC(c2ccc(OC)cc2)(c2ccc(OC)cc2)C1=O
23 | 21.1 | 45.1 | – | – | CCCCCCCCN1C(=O)NC(c2ccc(Br)cc2)(c2ccc(Br)cc2)C1=O
24 | < 20 | 21.9 | – | – | CCCCCCN1C(=O)C(c2ccccc2)(c2ccccc2)NC1=S
25 | < 10 | 34.6 | – | – | CC(C)CN1C(=O)C(c2ccccc2)(c2ccccc2)NC1=S
26 | < 20 | 20.8 | – | – | O=C1N(CCCO)C(=S)NC1(c1ccccc1)c1ccccc1
27 | < 20 | 29.4 | – | – | COCCCN1C(=O)C(c2ccccc2)(c2ccccc2)NC1=S
28 | < 20 | 67.8 | – | – | CCCCCCCN1C(=O)C(c2ccc(Cl)cc2)(c2ccc(Cl)cc2)NC1=S
29 | < 20 | 42.7 | – | – | CCCCCCCN1C(=O)NC(c2ccc(Cl)cc2)(c2ccc(Cl)cc2)C1=O

The next lines start with the compound.

Row | SMILES | Activity [1] [%] | Activity [2] [%] | IC50 [3] [µM] | Inhibition [4] [%]
30 | O=C1NC(c2ccccc2)C(=O)N1c1ccccc1 (centres undefined) | < 20 | < 20 | – | –
31 | CCCCCCCC/C=C\CCCCCCCCN1C(=O)C(c2ccccc2)(c2ccccc2)NC1=S | < 10 | < 10 | – | –
32 | CCCCCCCN1C(=O)NC(c2ccccc2)(c2ccccc2)C1=O | < 20 | 23.4 | 8.32 | –
33 | O=C1N(c2ccccc2)C(=S)NC1(c1ccccc1)c1ccccc1 | < 20 | 32.6 | – | –
34 | CCCCCCCCCCN1C(=O)NC(c2ccccc2)(c2ccccc2)C1=O | < 20 | < 20 | – | –
35 | CCCCCCCN1C(=O)CNC1=O | < 20 | < 20 | – | –
36 | O=C1NC(c2ccccc2)(c2ccccc2)C(=O)N1CCc1ccccc1 | < 20 | < 20 | – | –
37 | CCCCN1C(=O)CNC1=S | < 20 | < 20 | – | < 10
38 | O=C1N(Cc2ccccc2)C(=S)NC1(c1ccccc1)c1ccccc1 | < 20 | 44.7 | – | –
39 | O=C1NC(=S)NC1(c1ccccc1)c1ccccc1 | < 10 | < 15 | – | –
40 | CCCCCCCN1C(=O)C(c2ccccc2)N(c2ccccc2)C1=O (centres undefined) | < 20 | 45.6 | – | –
41 | CCCCCCCCCCCCCCCCN1C(=O)C(c2ccccc2)(c2ccccc2)NC1=S | < 10 | < 10 | – | –
42 | CCCCCCCCN1C(=O)NC(c2ccccc2)(c2ccccc2)C1=O | < 20 | 25.1 | – | –
43 | O=C1CNC(=S)N1c1ccccc1 | < 20 | < 20 | – | 25
44 | CCCCCCCCCCCCCCN1C(=O)NC(c2ccccc2)(c2ccccc2)C1=O | < 20 | < 20 | – | –
45 | O=C1NC(c2ccc(Cl)cc2)(c2ccc(Cl)cc2)C(=O)N1Cc1ccccc1 | < 20 | 72.2 | – | –
46 | O=C1NC(c2ccccc2)(c2ccccc2)C(=O)N1Cc1ccccc1 | < 20 | 33.7 | – | –
47 | CCCCCCCN1C(=O)C(c2ccccc2)(c2ccccc2)N(CCCCCCC)C1=S | < 20 | < 20 | – | –
48 | CCCCCCCN1C(=O)C(c2ccccc2)NC1=S (centres undefined) | < 20 | < 20 | – | –
49 | CCN1C(=O)NC(c2ccccc2)(c2ccccc2)C1=O | < 20 | < 20 | – | –
50 | O=C1NC(=O)N(c2ccccc2)C1c1ccccc1 (centres undefined) | < 20 | < 20 | – | –
51 | CCCCN1C(=O)CNC1=O | < 20 | < 20 | – | < 10
52 | O=C1NC(=S)N(c2ccccc2)C1c1ccccc1 (centres undefined) | < 20 | < 20 | – | –
53 | CCCCCCCCCCCCCCCCCCN1C(=O)C(c2ccccc2)(c2ccccc2)NC1=S | < 10 | < 10 | – | –
54 | O=C1CNC(=O)N1c1ccccc1 | < 20 | < 20 | – | 23
55 | O=C1C(c2ccccc2)NC(=S)N1c1ccccc1 (centres undefined) | < 20 | < 20 | – | –
56 | O=C1NC(=O)C(c2ccccc2)(c2ccccc2)N1 | < 20 | < 20 | – | –
57 | CCCCCCCCCCCCCCN1C(=O)C(c2ccccc2)(c2ccccc2)NC1=S | < 20 | < 10 | 0.891 | –
58 | O=C1N(CCc2ccccc2)C(=S)NC1(c1ccccc1)c1ccccc1 | < 20 | 29.3 | – | –
